From article PMC11596327 (Chemistry (Weinheim an der Bergstrasse, Germany), 2023)

Legend:
C7 = target: T1, C7 (Homo sapiens, UniProt P55210); experiment: Differential scanning fluorimetry; assay type: binding; conditions: DICA-saturated C7 plus Ac-DEVD-CMK
T1 sequence (P55210 24-198 limits assumed): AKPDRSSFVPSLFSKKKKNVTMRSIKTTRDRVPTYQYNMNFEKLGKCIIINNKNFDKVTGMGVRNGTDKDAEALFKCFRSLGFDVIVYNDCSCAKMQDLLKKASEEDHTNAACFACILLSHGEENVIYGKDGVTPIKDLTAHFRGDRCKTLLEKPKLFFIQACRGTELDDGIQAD
T1 sequence (P55210 207-303 limits assumed): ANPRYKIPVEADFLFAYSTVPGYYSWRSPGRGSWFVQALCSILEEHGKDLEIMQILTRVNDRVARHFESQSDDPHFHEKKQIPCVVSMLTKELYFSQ

Caspase-7 wt = target: T2, Caspase-7 wt (Homo sapiens, UniProt P55210); experiment: Fluorometric steady-state kinetics assay; assay type: biochemical; conditions: C7 pre-saturated with DICA (DICA-C7)
T2 sequence (P55210 24-198 limits assumed): T1 sequence (P55210 24-198 limits assumed)
T2 sequence (P55210 207-303 limits assumed): T1 sequence (P55210 207-303 limits assumed)
In short: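 Fluorometric steady-state kinetic assays on wild-type C7 and wild-type C3. Both IC50 and Ki were derived. Ki came from fitting a non-competitive inhibitor equation. Values are reported with confidence intervals at the 95% level.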

C7 wt = target: T3, C7 wt (Homo sapiens, UniProt P55210); experiment: Fluorometric stopped-flow pre-steady state kinetics assay; assay type: biochemical; conditions: with increasing concentrations of inhibitor
T3 sequence (P55210 24-198 limits assumed): T1 sequence (P55210 24-198 limits assumed)
T3 sequence (P55210 207-303 limits assumed): T1 sequence (P55210 207-303 limits assumed)
In short: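 Fluorescence stopped-flow on wild-type caspase-7. Progress curves were recorded with test compound at 6 to 500 uM or with DMSO alone, and a covalent allosteric inhibitor served as the assay-development control. Each curve was fitted individually to a pre-steady-state burst equation plus linear steady-state rate to give burst amplitude and k_burst. SE comes from a 95% confidence interval.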

For `O=C(COc1ccc(Cl)cc1Cl)NCCS` [DICA, 2-(2,4-Dichlorophenoxy)-N-(2-mercaptoethyl)-acetamide, reference compound], the “formation of physical enzyme-substrate-inhibitor (ESI) complex” value (C7) was “able to physically bind substrate and DICA simultaneously”, the “turnover of Ac-DEVD-AFC substrate” value (Caspase-7 wt) was “no turnover” and the burst amplitude (C7 wt) was “decrease”. For the same compound, the “burst phase rate constant (kburst)” value (C7 wt) was “no change”.
